ChEMBL document CHEMBL1155806, “Inorganic polyhedral metallacarborane inhibitors of HIV protease: a new approach to overcoming antiviral resistance” (J Med Chem, 2008)

Key:
[1] = biological target: Protease (Human immunodeficiency virus 1, UniProt Q9YQ12); assay: Inhibition of wild-type HIV1 BH10 protease expressed in Escherichia coli by spectrophotometric assay
How it was run: (§1)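 Recombinant PR refolded from inclusion bodies and purified. 8-10 pmol enzyme in 1 mL 0.1 M sodium acetate pH 4.7, 0.3 M NaCl, 4 mM EDTA. Ki obtained by fitting the Williams–Morrison competitive inhibition equation.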

[2] = biological target: Human immunodeficiency virus type 1 protease (Human immunodeficiency virus 1, UniProt Q72874, A71V/I54V/I84V/L10I/L24I/L33F/L63P/M46L/V82A); assay: Inhibition of HIV1 recombinant protease L10I/L24I/L33F/M46L/I54V/L63P/A71V/V82A/I84V mutant expressed in Escherichia coli by spectrophotometric assay; how it was run: as §1
[3] = biological target: Human immunodeficiency virus type 1 protease (Human immunodeficiency virus 1, UniProt Q72874, D30N/N88D); assay: Inhibition of HIV1 recombinant protease D30N/N88D mutant expressed in Escherichia coli by spectrophotometric assay; how it was run: as §1
[4] = biological target: Human immunodeficiency virus type 1 protease (Human immunodeficiency virus 1, UniProt Q72874, A71V/I84V/M46I/V82T); assay: Inhibition of HIV1 recombinant protease M46I/A71V/V82T/I84V mutant expressed in Escherichia coli by spectrophotometric assay; how it was run: as §1
[5] = biological target: Human immunodeficiency virus type 1 protease (Human immunodeficiency virus 1, UniProt Q72874, A71V/I84V/V82T); assay: Inhibition of HIV1 recombinant protease A71V/V82T/I84V mutant expressed in Escherichia coli by spectrophotometric assay; how it was run: as §1
[6] = biological target: Human immunodeficiency virus type 1 protease (Human immunodeficiency virus 1, UniProt Q72874, I47A/V32I); assay: Inhibition of HIV1 recombinant protease V32I/I47A mutant expressed in Escherichia coli by spectrophotometric assay; how it was run: as §1
[7] = biological target: Human immunodeficiency virus type 1 protease (Human immunodeficiency virus 1, UniProt Q72874, A71V/E35D/G73S/I15V/I62V/L10I/L63P/L90M/N37S/R41K); assay: Inhibition of HIV1 recombinant protease L10I/I15V/E35D/N37S/R41K/I62V/L63P/A71V/G73S/L90M mutant expressed in Escherichia coli by spectrophotometric assay
[8] = biological target: Human immunodeficiency virus type 1 protease (Human immunodeficiency virus 1, UniProt Q72874, A71V/E35D/F53L/H69K/I54V/I84V/I93L/K20R/L10F/L19I/L33F/L63P/L89M/L90M/M36I/R41K/T74P); assay: Inhibition of HIV1 recombinant protease L10F/L19I/K20R/L33F/E35D/M36I/R41K/F53L/I54V/L63P/H69K/A71V/T74P/I84V/L89M/L90M/I93L mutant expressed in Escherichia coli by spectrophotometric assay; how it was run: as §1
[9] = Ratio of Ki for HIV1 recombinant protease D30N/N88D mutant to Ki for wild-type HIV1 BH10 protease; design: species or system Human immunodeficiency virus 1
[10] = Ratio of Ki for HIV1 recombinant protease M46I/A71V/V82T/I84V mutant to Ki for wild-type HIV1 BH10 protease; design: species or system Human immunodeficiency virus 1
[11] = Ratio of Ki for HIV1 recombinant protease A71V/V82T/I84V mutant to Ki for wild-type HIV1 BH10 protease; design: species or system Human immunodeficiency virus 1
[12] = Ratio of Ki for HIV1 recombinant protease V32I/I47A mutant to Ki for wild-type HIV1 BH10 protease; design: species or system Human immunodeficiency virus 1
[13] = Ratio of Ki for HIV1 recombinant protease L10I/I15V/E35D/N37S/R41K/I62V/L63P/A71V/G73S/L90M mutant to Ki for wild-type HIV1 BH10 protease; design: species or system Human immunodeficiency virus 1
[14] = Ratio of Ki for HIV1 recombinant protease L10I/L24I/L33F/M46L/[…]/L63P/A71V/V82A/I84V mutant to Ki for wild-type HIV1 BH10 protease expressed in Escherichia coli; design: species or system Human immunodeficiency virus 1
[15] = Ratio of Ki for HIV1 recombinant protease L10F/L19I/K20R/L33F/E35D/M36I/R41K/F53L/I54V/L63P/H69K/A71V/T74P/I84V/L89M/L90M/I93L mutant to Ki for wild-type HIV1 BH10 protease; design: species or system Human immunodeficiency virus 1

Row | SMILES | Ki [1] [nM] | Ki [2] [nM] | Ki [3] [nM] | Ki [4] [nM] | Ki [5] [nM] | Ki [6] [nM] | Ki [7] [nM] | Ki [8] [nM] | Ki ratio [9] | Ki ratio [10] | Ki ratio [11] | Ki ratio [12] | Ki ratio [13] | Ki ratio [14] | Ki ratio [15]
1 | CC(C)CN(C[C@@H](O)[C@H](Cc1ccccc1)NC(=O)O[C@H]1CCOC1)S(=O)(=O)c1ccc(N)cc1 | […] | 4.1 |  |  |  |  |  |  |  |  |  |  |  |  | 
2 | Cc1c(O)cccc1C(=O)N[C@@H](CSc1ccccc1)[C@H](O)CN1C[C@H]2CCCC[C@H]2C[C@H]1C(=O)NC(C)(C)C | 0.07 |  |  |  |  |  |  |  |  |  |  |  |  |  | 
3 | COC(=O)N[C@H](C(=O)N[C@@H](Cc1ccccc1)[C@@H](O)CN(Cc1ccc(-c2ccccn2)cc1)NC(=O)[C@@H](NC(=O)OC)C(C)(C)C)C(C)(C)C [ATAZANAVIR] | 0.024 | 1.2 | 0.055 | 0.76 | 0.23 | 0.17 | 0.076 | 0.054 | 2.3 | 32 | 9.4 | 7.1 | 3.2 | 50 | 2.3
